This passage reports inhibition and IC50 results from publication PMC9089348 (ACS Omega, 2022).

By inhibition is commonly meant the relative decrease from the control value, in per cent. As usually defined, the IC50 is the midpoint of a concentration-inhibition curve. Lower therefore signals higher potency.

Common to all, as to format: cell-based
Data set [1] deals with CaV1.3 LTCCs expressed in HEK293 cells (Rattus norvegicus, UniProt P27732). Description: Automated planar whole-cell patch-clamp recording, CaV1.3. Particulars: HEK293, read-out: % Inhibition (10 μM) CaV1.3. Put shortly:
(§1)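 HEK293 lines stably expressing the channel plus Kir2.1, grown in DMEM/10% FBS at 37 °C, 5% CO2, moved to 28 °C the day before. Automated whole-cell recording at room temperature; bath (mM) 120 NaCl, 20 CsCl, 10 BaCl2, pH 7.4; CsF-based internal. Current read at 0 mV, 250 ms into step from −60 mV, before and after compound or vehicle; only CdCl2 (5 mM)-sensitive current analysed, no leak subtraction.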
(Patch clamp records ionic current or voltage across a cell membrane.)

Data set [2] has as its target CaV1.2 LTCCs expressed in HEK293 cells (Homo sapiens, UniProt Q13936). Description: Automated planar whole-cell patch-clamp recording, CaV1.2. Summed up:
as §1

The target of data set [3] is CaV1.2 L-type calcium channel (Homo sapiens, UniProt Q13936). The description is as above. Particulars: pH 7.4. Summed up:
as §1

Chain of CaV1.3 LTCCs expressed in HEK293 cells (P27732 whole entry): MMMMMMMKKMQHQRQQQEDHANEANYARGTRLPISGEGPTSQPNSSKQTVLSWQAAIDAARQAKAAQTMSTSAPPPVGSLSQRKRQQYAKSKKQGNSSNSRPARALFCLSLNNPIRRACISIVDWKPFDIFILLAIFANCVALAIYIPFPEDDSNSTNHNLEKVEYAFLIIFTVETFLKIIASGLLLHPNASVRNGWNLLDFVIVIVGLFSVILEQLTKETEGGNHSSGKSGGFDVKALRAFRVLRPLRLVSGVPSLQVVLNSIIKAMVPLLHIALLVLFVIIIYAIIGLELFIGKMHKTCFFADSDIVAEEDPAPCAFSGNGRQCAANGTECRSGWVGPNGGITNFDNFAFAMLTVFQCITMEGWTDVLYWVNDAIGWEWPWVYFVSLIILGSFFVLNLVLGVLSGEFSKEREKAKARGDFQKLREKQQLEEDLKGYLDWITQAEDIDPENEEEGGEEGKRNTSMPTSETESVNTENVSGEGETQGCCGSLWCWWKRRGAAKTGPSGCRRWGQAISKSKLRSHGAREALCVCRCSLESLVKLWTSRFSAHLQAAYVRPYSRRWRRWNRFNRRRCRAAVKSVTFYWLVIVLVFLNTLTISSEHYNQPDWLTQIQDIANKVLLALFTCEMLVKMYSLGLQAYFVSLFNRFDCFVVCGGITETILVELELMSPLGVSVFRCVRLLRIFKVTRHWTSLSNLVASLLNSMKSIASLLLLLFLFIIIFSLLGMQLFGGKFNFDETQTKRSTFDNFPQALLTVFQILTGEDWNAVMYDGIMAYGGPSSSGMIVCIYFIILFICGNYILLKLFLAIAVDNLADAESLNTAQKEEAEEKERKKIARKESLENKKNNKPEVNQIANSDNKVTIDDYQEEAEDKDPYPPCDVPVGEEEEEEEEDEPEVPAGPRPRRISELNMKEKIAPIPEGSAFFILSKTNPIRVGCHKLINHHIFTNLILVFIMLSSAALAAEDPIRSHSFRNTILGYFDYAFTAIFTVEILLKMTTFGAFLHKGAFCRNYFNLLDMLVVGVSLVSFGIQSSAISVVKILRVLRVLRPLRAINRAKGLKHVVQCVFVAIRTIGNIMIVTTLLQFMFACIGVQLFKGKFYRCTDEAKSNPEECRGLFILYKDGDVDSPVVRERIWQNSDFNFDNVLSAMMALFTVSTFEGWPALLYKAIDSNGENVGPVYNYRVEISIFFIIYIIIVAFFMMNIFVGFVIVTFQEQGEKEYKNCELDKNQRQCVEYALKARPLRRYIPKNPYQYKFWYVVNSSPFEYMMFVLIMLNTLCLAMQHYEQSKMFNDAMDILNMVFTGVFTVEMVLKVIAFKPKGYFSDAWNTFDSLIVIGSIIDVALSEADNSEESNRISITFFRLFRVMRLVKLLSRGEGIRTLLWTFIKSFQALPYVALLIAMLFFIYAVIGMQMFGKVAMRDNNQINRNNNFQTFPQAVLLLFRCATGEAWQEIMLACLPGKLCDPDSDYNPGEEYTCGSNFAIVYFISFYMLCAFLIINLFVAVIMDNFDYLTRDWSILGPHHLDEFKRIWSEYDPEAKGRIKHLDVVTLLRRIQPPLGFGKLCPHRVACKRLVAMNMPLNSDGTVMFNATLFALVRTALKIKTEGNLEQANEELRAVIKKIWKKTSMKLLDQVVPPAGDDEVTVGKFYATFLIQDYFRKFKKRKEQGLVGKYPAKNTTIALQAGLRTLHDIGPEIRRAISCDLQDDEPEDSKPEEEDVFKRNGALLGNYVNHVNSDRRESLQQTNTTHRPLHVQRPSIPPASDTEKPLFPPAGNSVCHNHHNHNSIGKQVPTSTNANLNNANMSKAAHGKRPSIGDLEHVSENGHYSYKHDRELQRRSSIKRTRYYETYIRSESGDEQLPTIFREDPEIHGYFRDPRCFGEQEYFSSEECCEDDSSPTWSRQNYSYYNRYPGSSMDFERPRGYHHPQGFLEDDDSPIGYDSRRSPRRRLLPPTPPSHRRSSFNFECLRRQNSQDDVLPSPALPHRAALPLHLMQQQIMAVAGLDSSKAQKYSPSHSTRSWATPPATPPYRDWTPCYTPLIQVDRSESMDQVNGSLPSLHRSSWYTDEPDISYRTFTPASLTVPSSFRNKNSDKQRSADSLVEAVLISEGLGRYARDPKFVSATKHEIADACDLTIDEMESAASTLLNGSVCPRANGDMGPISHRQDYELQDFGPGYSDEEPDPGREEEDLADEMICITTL
Chain of CaV1.3 LTCCs expressed in HEK293 cells (P54287 whole entry partner): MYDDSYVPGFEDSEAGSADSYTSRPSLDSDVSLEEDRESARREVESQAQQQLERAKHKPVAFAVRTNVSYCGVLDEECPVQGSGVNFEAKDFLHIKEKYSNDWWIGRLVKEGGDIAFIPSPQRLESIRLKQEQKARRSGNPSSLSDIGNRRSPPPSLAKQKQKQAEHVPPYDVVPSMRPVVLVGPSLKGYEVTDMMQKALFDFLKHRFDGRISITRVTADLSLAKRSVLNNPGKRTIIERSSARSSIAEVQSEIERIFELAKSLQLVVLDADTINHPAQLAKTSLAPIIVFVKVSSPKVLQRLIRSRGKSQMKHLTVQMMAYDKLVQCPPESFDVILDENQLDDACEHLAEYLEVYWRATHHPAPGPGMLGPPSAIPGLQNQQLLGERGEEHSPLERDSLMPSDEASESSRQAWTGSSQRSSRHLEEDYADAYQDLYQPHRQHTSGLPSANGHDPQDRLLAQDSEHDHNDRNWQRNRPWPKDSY
Chain of CaV1.3 LTCCs expressed in HEK293 cells (P54290 25-1091 partner): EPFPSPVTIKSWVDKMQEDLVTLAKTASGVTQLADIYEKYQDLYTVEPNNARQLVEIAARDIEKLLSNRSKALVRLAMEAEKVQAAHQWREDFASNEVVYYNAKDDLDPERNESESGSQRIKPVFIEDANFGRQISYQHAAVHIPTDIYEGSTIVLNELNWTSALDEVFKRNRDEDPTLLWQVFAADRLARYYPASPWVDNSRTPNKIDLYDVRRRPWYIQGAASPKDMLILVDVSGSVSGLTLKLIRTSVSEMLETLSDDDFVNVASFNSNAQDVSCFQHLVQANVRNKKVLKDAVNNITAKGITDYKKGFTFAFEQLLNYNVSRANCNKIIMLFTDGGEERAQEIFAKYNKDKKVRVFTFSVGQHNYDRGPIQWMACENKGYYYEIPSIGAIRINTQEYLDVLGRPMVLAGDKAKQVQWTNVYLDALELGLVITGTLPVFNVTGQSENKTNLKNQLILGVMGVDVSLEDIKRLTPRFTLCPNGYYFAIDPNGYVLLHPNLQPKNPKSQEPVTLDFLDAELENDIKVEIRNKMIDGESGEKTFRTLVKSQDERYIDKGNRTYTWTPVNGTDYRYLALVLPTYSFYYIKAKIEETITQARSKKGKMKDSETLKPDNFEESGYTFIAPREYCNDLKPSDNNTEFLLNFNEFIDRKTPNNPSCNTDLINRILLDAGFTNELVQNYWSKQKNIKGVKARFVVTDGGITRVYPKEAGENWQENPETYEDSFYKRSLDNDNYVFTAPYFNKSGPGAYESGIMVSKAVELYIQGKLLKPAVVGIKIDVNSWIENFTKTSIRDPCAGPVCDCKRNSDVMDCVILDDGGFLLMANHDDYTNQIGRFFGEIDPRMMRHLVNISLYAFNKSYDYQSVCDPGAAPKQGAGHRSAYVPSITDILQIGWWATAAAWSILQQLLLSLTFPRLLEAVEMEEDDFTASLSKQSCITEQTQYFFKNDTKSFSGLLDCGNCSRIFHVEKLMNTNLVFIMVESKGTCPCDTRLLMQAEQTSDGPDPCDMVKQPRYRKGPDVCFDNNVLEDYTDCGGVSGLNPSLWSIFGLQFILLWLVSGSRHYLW

For the compound `O=C1C(c2cccc([N+](=O)[O-])c2)C(=O)N(C2CCCC2)C(=O)N1CCCCc1cccc(Cl)c1` (centres unmarked) [14a, 1-(4-(3-Chlorophenyl)butyl)-3-cyclopentyl-5-(3-nitrophenyl)pyrimidine-2,4,6(1H,3H,5H)-trione], the inhibition at 10 µM was determined as 76.9% in data set [1] and 72.7% in data set [3]. In data set [2], this compound displayed an IC50 of 3.72 µM.
Regarding `O=C1C(c2cccc(C(F)(F)F)c2)C(=O)N(CCc2cccc(Cl)c2)C(=O)N1CCCc1ccc(Cl)cc1` (centres unmarked) [14b, 1-(3-Chlorophenethyl)-3-(3-(4-chlorophenyl)propyl)-5-(3-(trifluoromethyl)phenyl)pyrimidine-2,4,6(1H,3H,5H)-trione], the inhibition at 10 µM in data set [1] was 95.6%; in data set [3], 98.8%.
In the same order, the values of `O=C1C(c2cccc(C(F)(F)F)c2)C(=O)N(CCc2cccc(Cl)c2)C(=O)N1CCCc1cccc(Cl)c1` (centres unmarked) [14c, 1-(3-Chlorophenethyl)-3-(3-(3-chlorophenyl)propyl)-5-(3-(trifluoromethyl)phenyl)pyrimidine-2,4,6(1H,3H,5H)-trione] are 97.3% and 99.2%.
For the compound `O=C1C(c2cccc(C(F)(F)F)c2)C(=O)N(CCc2cccc(Cl)c2)C(=O)N1CCCc1ccc(C(F)(F)F)cc1` (centres unmarked) [14d, 1-(3-Chlorophenethyl)-5-(3-(trifluoromethyl)phenyl)-3-(3-(4-(trifluoromethyl)phenyl)propyl)pyrimidine-2,4,6(1H,3H,5H)-trione], the inhibition at 10 µM in data set [1] came out at 93.1%; in data set [3] it was 81.2%. Further, inhibition in data set [2] was half-maximal at 4.53 µM (IC50).
On to `O=C1C(c2cccc(C(F)(F)F)c2)C(=O)N(CCc2cccc(Cl)c2)C(=O)N1CCCCc1ccc(Cl)cc1` (centres unmarked) [14e, 1-(3-Chlorophenethyl)-3-(4-(4-chlorophenyl)butyl)-5-(3-(trifluoromethyl)phenyl)pyrimidine-2,4,6(1H,3H,5H)-trione], for which the inhibition at 10 µM in data set [1] was found to be 93.8%; in data set [3] it was 96.1%. In data set [2], this compound had an IC50 of 2.41 µM.
For the compound `O=C1C(c2cccc(C(F)(F)F)c2)C(=O)N(CCc2cccc(Cl)c2)C(=O)N1CCCCc1cccc(Cl)c1` (centres unmarked) [14f, 1-(3-Chlorophenethyl)-3-(4-(3-chlorophenyl)butyl)-5-(3-(trifluoromethyl)phenyl) pyrimidine-2,4,6(1H,3H,5H)-trione], the inhibition at 10 µM stood at 79.8% in data set [1] and 100% in data set [3].
For `O=C1C(c2cccc(C(F)(F)F)c2)C(=O)N(CCc2cccc(Cl)c2)C(=O)N1CCCCc1ccc(C(F)(F)F)cc1` (centres unmarked) [14g, 1-(3-Chlorophenethyl)-5-(3-(trifluoromethyl)phenyl)-3-(4-(4-(trifluoromethyl)phenyl)butyl)pyrimidine-2,4,6(1H,3H,5H)-trione], the inhibition at 10 µM in data set [1] was determined as 82.8%; in data set [3], 88.2%.
